Reference: ChEMBL document CHEMBL3091378, “Design, synthesis and biological evaluation of α-substituted isonipecotic acid benzothiazole analogues as potent bacterial type II topoisomerase inhibitors” (Bioorg Med Chem Lett, 2013)
≈ marks a conversion by molar mass, not a printed value. Calls of active or inactive are those of the source. The calls are words filed in the database; no cut-off is given here.

Experiments:
Enterococcus faecalis = experiment: Antibacterial activity against Enterococcus faecalis ATCC 29212 assessed as growth inhibition after 16 to 20 hrs by broth microdilution method; format: functional
Outline: (§1)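 Broth microdilution susceptibility testing following the CLSI M7-A7 standard; MIC determined.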

Haemophilus influenzae = experiment: Antibacterial activity against Haemophilus influenzae ATCC 49247 assessed as growth inhibition after 16 to 20 hrs by broth microdilution method; format: functional; outline: as §1
[1] = Solubility of the compound in PBS at pH 7.4 after 24 hrs by turbidimetric analysis; format: physicochemical
Outline: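 Doubling dilutions in DMSO diluted 20-fold into 100 mM PBS pH 7.4, equilibrated 24 h at room temperature, absorbance read at 620 nm. Value is the highest concentration with no measurable precipitate.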

Streptococcus pyogenes = experiment: Antibacterial activity against Streptococcus pyogenes ATCC 51339 assessed as growth inhibition after 16 to 20 hrs by broth microdilution method; format: functional; outline: as §1
Staphylococcus aureus [2] = experiment: Antibacterial activity against Staphylococcus aureus ATCC 29213 assessed as growth inhibition after 16 to 20 hrs by broth microdilution method; format: functional; outline: as §1
[3] = Inhibition of Escherichia coli DNA gyrase ATPase subunit A2B2 after 60 mins by malachite green staining assay
Outline: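 E. coli gyrase A2B2, 10 nM, with 0.08 mg/mL DNA in 35 mM Tris pH 7.5, 24 mM KCl, 2 mM MgCl2, 6.5% glycerol, 0.1 mg/mL BSA, 2 mM DTT, 5% DMSO. Started with 1 mM ATP, 30 °C for 60 min. Phosphate read with malachite green at 600 nm after 5 min. IC50 taken against no-compound and no-enzyme controls.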

DNA gyrase = DNA gyrase (Staphylococcus aureus, UniProt P0A0K8+P20831); experiment: Inhibition of Staphylococcus aureus DNA gyrase ATPase subunit GyrA2/GyrB2 after 60 mins by malachite green staining assay; format: protein-complex assay
Outline: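 S. aureus gyrase A2B2, 10 nM, with 0.08 mg/mL DNA in 40 mM HEPES pH 7.6, 10 mM Mg acetate, 0.5 M K glutamate, 0.01 mg/mL BSA, 2 mM DTT, 5% DMSO. Reaction started with 1 mM ATP and run 60 min at 30 °C. Malachite green absorbance read at 600 nm. IC50 derived using no-compound and no-enzyme controls.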

[4] = Oral bioavailability in mouse at 3 mg/kg; format: ADME, organism-based; settings: in vivo
Outline: (§2)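 Single 3 mg/kg dose given as an IV bolus by tail vein or by oral gavage, dose volume 5 mL/kg. Rats were bled by jugular vein catheter. Anaesthetised mice were bled from the retro-orbital plexus. Plasma was extracted into methanol and drug measured by LC/MS/MS. Cmax (oral), AUC and clearance (IV) and bioavailability were calculated from plasma concentrations.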

[5] = AUC in mouse at 3 mg/kg, iv; format: ADME, organism-based; parameters: dose 3 mg/kg, route intravenous; settings: plasma; outline: as §2
[6] = Cmax in mouse at 3 mg/kg, po; format: ADME, organism-based; parameters: dose 3 mg/kg, route oral; settings: in vivo; outline: as §2
[7] = Intrinsic clearance in mouse liver microsomes at 10 uM by LC-MS analysis; format: ADME, Microsome; settings: read-out: CLH
Outline: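 Compound at 10 μM, duplicate, 0.1% DMSO, with mouse liver microsomes at 1 mg/mL protein. Started with 1 mM NADPH and stopped at 0, 10, 30 and 60 min. Acetonitrile extracts analysed by LCMS. T1/2 taken from the slope of peak area over time, then converted to intrinsic clearance.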

[8] = Clearance in rat at 3 mg/kg, iv; format: ADME, organism-based; parameters: dose 3 mg/kg, route intravenous; settings: in vivo; outline: as §2
[9] = Oral bioavailability in rat at 3 mg/kg; format: ADME, organism-based; settings: in vivo; outline: as §2
[10] = Clearance in mouse at 3 mg/kg, iv; format: ADME, organism-based; parameters: dose 3 mg/kg, route intravenous; settings: in vivo; outline: as §2
[11] = AUC in rat at 3 mg/kg, iv; format: ADME, organism-based; parameters: dose 3 mg/kg, route intravenous; settings: plasma; outline: as §2
[12] = Cmax in rat at 3 mg/kg, po; format: ADME, organism-based; parameters: dose 3 mg/kg, route oral; settings: in vivo; outline: as §2
Topoisomerase IV = Topoisomerase IV (Staphylococcus aureus, UniProt P0C1S7+P0C1U9); experiment: Inhibition of Staphylococcus aureus DNA topoisomerase 4 subunit ParC2/ParE2 after 60 mins by malachite green staining assay; format: protein-complex assay
Outline: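 S. aureus topo IV C2E2, 25 nM, with 0.01 mg/mL DNA in 50 mM Tris-HCl pH 7.5, 5 mM MgCl2, 0.35 M K glutamate, 0.05 mg/mL BSA, 5 mM DTT, 1% DMSO. ATP added at 1 mM to start, then 30 °C for 60 min. Malachite green read at 600 nm. IC50 calculated relative to no-compound and no-enzyme controls.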

Staphylococcus aureus [13] = experiment: Antibacterial activity against Staphylococcus aureus ATCC 29213 assessed as spontaneous mutant measuring frequency of resistance at 4 to 8 fold MIC relative to control; format: functional, organism-based
[14] = Plasma protein binding in rat; format: ADME, cell-free; settings: read-out: PPB (converted)

SMILES | MIC (Enterococcus faecalis) [µg/mL] | MIC (Haemophilus influenzae) [µg/mL] | solubility kinetic at 24 h [1] [µg/mL] | MIC (Streptococcus pyogenes) [µg/mL] | MIC (Staphylococcus aureus [2]) [µg/mL] | IC50 [3] [µg/mL] | IC50 (DNA gyrase) [nM] | bioavailability [4] [%] | AUC [5] [ng·h/mL] | Cmax [6] [ng/mL] | CLint scaled at 10 µM [7] [mL/min/kg] | clearance [8] [mL/min/kg] | bioavailability [9] [%] | clearance [10] [mL/min/kg] | AUC [11] [ng·h/mL] | Cmax [12] [ng/mL] | IC50 (Topoisomerase IV) [nM] | Activity (Staphylococcus aureus [13]) | fraction unbound [14]
CCNC(=O)Nc1nc2cc(-c3cnc(N4CCC(N)(C(=O)O)CC4)nc3)cc(-c3ccccn3)c2s1 | > 16 | > 16 | 25 (≈ 48.2 µM) | 4 (≈ 7.71 µM) | > 16 | 0.025 (≈ 0.0482 µM) |  |  |  |  |  |  |  |  |  |  |  |  | 
CCNC(=O)Nc1nc2cc(-c3cnc(N4CCC(C(=O)O)(C(F)(F)F)CC4)nc3)cc(-c3ccccn3)c2s1 | 0.25 (≈ 0.437 µM) | 16 (≈ 28 µM) | > 800 | 0.25 (≈ 0.437 µM) | 2 (≈ 3.5 µM) |  | 28 |  |  |  |  |  |  |  |  |  |  |  | 
CCNC(=O)Nc1nc2cc(-c3cnc(N4CCC(CC)(C(=O)O)CC4)nc3)cc(-c3ccccn3)c2s1 | 0.015 (≈ 0.0282 µM) | 4 (≈ 7.52 µM) | > 800 | 0.06 (≈ 0.113 µM) | 0.06 (≈ 0.113 µM) |  | 22.6 | 87 | 14300 | 6100 | < 5.8 | 1.5 | 80 | 3.5 | 27700 | 3500 |  |  | 
CCNC(=O)Nc1nc2cc(-c3cnc(N4CCCCC4(C)C(=O)O)nc3)cc(-c3ccccn3)c2s1 (stereo not drawn) | 0.5 (≈ 0.966 µM) | 8 (≈ 15.5 µM) | 6.25 (≈ 12.1 µM) | 0.5 (≈ 0.966 µM) | 0.5 (≈ 0.966 µM) | 0.007 (≈ 0.0135 µM) |  |  |  |  |  |  |  |  |  |  |  |  | 
CCNC(=O)Nc1nc2cc(-c3cnc(N4CCC(C)(C(=O)O)CC4)nc3)cc(-c3ccccn3)c2s1 | 0.015 (≈ 0.029 µM) | 2 (≈ 3.86 µM) | > 800 | 0.06 (≈ 0.116 µM) | 0.12 (≈ 0.232 µM) |  | 15.5 |  |  |  | < 5.8 | 2.8 |  |  |  | 1800 | 15.5 | inactive | 0.007
CCNC(=O)Nc1nc2cc(-c3cnc(N4CCC(C(=O)O)CC4)nc3)cc(-c3ccccn3)c2s1 | 0.015 (≈ 0.0298 µM) | 2 (≈ 3.97 µM) | > 800 | 0.03 (≈ 0.0596 µM) | 0.12 (≈ 0.238 µM) |  | 19.9 | 8 | 900 | 70 | < 5.8 |  |  | 55 |  |  | 23.8 | inactive | 0.007
CCNC(=O)Nc1nc2cc(-c3cnc(N4CCC(C(=O)O)(S(C)(=O)=O)CC4)nc3)cc(-c3ccccn3)c2s1 | 4 (≈ 6.88 µM) | > 16 | > 800 | 4 (≈ 6.88 µM) | > 16 | 0.015 (≈ 0.0258 µM) |  |  |  |  |  |  |  |  |  |  |  |  | 
CCNC(=O)Nc1nc2cc(-c3cccnc3)cc(-c3ccccn3)c2s1 | 0.12 (≈ 0.32 µM) |  | 6.25 (≈ 16.6 µM) |  |  |  | 37.3 |  |  |  |  |  |  |  |  |  |  |  | 
CCNC(=O)Nc1nc2cc(-c3cnc(N4CCC(C(=O)O)(c5ccccc5)CC4)nc3)cc(-c3ccccn3)c2s1 | 0.06 (≈ 0.104 µM) | > 16 | 12.5 (≈ 21.6 µM) | 0.5 (≈ 0.863 µM) | 0.5 (≈ 0.863 µM) | 0.013 (≈ 0.0224 µM) |  |  |  |  | < 5.8 |  |  |  |  |  |  |  | 

More lines, main results first:

MIC (Enterococcus faecalis) [µg/mL] | MIC (Haemophilus influenzae) [µg/mL] | solubility kinetic at 24 h [1] [µg/mL] | MIC (Streptococcus pyogenes) [µg/mL] | MIC (Staphylococcus aureus [2]) [µg/mL] | IC50 [3] [µg/mL] | IC50 (DNA gyrase) [nM] | bioavailability [4] [%] | AUC [5] [ng·h/mL] | Cmax [6] [ng/mL] | CLint scaled at 10 µM [7] [mL/min/kg] | clearance [8] [mL/min/kg] | bioavailability [9] [%] | clearance [10] [mL/min/kg] | AUC [11] [ng·h/mL] | Cmax [12] [ng/mL] | SMILES | IC50 (Topoisomerase IV) [nM] | Activity (Staphylococcus aureus [13]) | fraction unbound [14]
0.25 (≈ 0.496 µM) | 1 (≈ 1.99 µM) | > 800 | 0.06 (≈ 0.119 µM) | 0.5 (≈ 0.993 µM) |  | 9.93 |  |  |  |  |  |  |  |  |  | CCNC(=O)Nc1nc2cc(-c3cnc(N4CCCC4(C)C(=O)O)nc3)cc(-c3ccccn3)c2s1 (stereo not drawn) |  |  | 
0.12 (≈ 0.286 µM) |  | 50 (≈ 119 µM) |  |  |  | 2.38 |  |  |  |  |  |  |  |  |  | CCNC(=O)Nc1nc2cc(-c3ccc(C(=O)O)nc3)cc(-c3ccccn3)c2s1 |  |  | 
0.06 (≈ 0.116 µM) | 4 (≈ 7.74 µM) | > 800 | 0.06 (≈ 0.116 µM) | 1 (≈ 1.94 µM) |  | 29 |  |  |  |  |  |  |  |  |  | CCNC(=O)Nc1nc2cc(-c3cncc(N4CCC(C)(C(=O)O)CC4)c3)cc(-c3ccccn3)c2s1 |  |  | 
0.03 (≈ 0.058 µM) | 8 (≈ 15.5 µM) | > 800 | 0.12 (≈ 0.232 µM) | 0.5 (≈ 0.966 µM) |  | 38.6 |  |  |  | < 5.8 |  |  |  |  |  | CCNC(=O)Nc1nc2cc(-c3cnc(N4CCC(C)(C(=O)O)CC4)cn3)cc(-c3ccccn3)c2s1 |  |  | 
 | 8 (≈ 15 µM) | > 800 | 0.12 (≈ 0.226 µM) | 0.12 (≈ 0.226 µM) |  | 11.3 |  |  |  | < 5.8 |  |  |  |  |  | CCNC(=O)Nc1nc2cc(-c3cnc(N4CCCC(C)(C(=O)O)CC4)nc3)cc(-c3ccccn3)c2s1 (stereo not drawn) |  |  | 
0.03 (≈ 0.0581 µM) | 2 (≈ 3.87 µM) | > 800 | 0.12 (≈ 0.232 µM) | 0.12 (≈ 0.232 µM) |  | 23.2 | 33 | 7600 | 1700 | < 5.8 | 7.6 | 31 | 6.5 | 6600 | 600 | CCNC(=O)Nc1nc2cc(-c3ccc(N4CCC(C)(C(=O)O)CC4)nc3)cc(-c3ccccn3)c2s1 |  |  | 
 | 4 (≈ 7.94 µM) | > 800 | 0.5 (≈ 0.993 µM) | 2 (≈ 3.97 µM) |  | 79.4 |  |  |  |  |  |  |  |  |  | CCNC(=O)Nc1nc2cc(-c3cnc(N4CCC(C)(C(=O)O)C4)nc3)cc(-c3ccccn3)c2s1 (stereo not drawn) |  |  | 
 | > 16 |  | 1 (≈ 1.91 µM) | 1 (≈ 1.91 µM) |  | 107 |  |  |  |  |  |  |  |  |  | CCNC(=O)Nc1nc2cc(-c3nc(N4CCC(C)(C(=O)O)CC4)ns3)cc(-c3ccccn3)c2s1 |  |  | 
0.5 (≈ 0.962 µM) | 8 (≈ 15.4 µM) | 100 (≈ 192 µM) | 0.12 (≈ 0.231 µM) | 8 (≈ 15.4 µM) | 0.003 (≈ 0.00577 µM) |  |  |  |  |  |  |  |  |  |  | CCNC(=O)Nc1nc2cc(-c3cnc(N4CCC(O)(C(=O)O)CC4)nc3)cc(-c3ccccn3)c2s1 |  |  | 
